Measurements published in ChEMBL document CHEMBL1221298, “InCl3 mediated one-pot multicomponent synthesis, anti-microbial, antioxidant and anticancer evaluation of 3-pyranyl indole derivatives” (Bioorg Med Chem Lett, 2010).
In brackets after ≈: the same amount, converted by molar mass. Activity calls are given as the source filed them. No cut-off for these calls is given here.

Legend:
Type in all cases: functional
Klebsiella pneumoniae [1] = test: microbe, parasite or virus in culture; details: ATCC 11298, 24 h
Bacillus cereus [2] = test: Antimicrobial activity against Bacillus cereus ATCC 11778 at 100 ug/ml after 24 hrs by paper disk diffusion method; details: ATCC 11778, 24 h, read-out: IZ
Staphylococcus aureus [3] = test: microbe, parasite or virus in culture; details: ATCC 9144, 24 h, read-out: IZ
Bacillus cereus [4] = test: microbe, parasite or virus in culture; details: ATCC 11778, 24 h
Staphylococcus aureus [5] = test: microbe, parasite or virus in culture; details: ATCC 9144, 24 h
Escherichia coli [6] = test: microbe, parasite or virus in culture; details: ATCC 25922, 24 h, read-out: IZ
Klebsiella pneumoniae [7] = test: microbe, parasite or virus in culture; details: ATCC 11298, 24 h, read-out: IZ
[8] = tested on: Radical scavenging activity; test: Antioxidant activity assessed as DPPH radical scavenging activity
Summary of the method: (§1)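 Each test sample was mixed with 1 ml DPPH in methanol, incubated at 37 °C for 30 min, and read spectrophotometrically at 517 nm with a blank reading. Scavenging % was expressed as the absorbance decrease at 517 nm relative to DPPH solution without test sample.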

[9] = tested on: Radical scavenging activity; test: Antioxidant activity assessed as DPPH radical scavenging activity at 400 ug/ml
Summary of the method: as §1

[10] = tested on: Radical scavenging activity; test: Antioxidant activity assessed as DPPH radical scavenging activity at 100 ug/ml
Summary of the method: as §1

[11] = Antioxidant activity assessed as ABTS radical scavenging activity at 50 ug/ml
Summary of the method: (§2)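 Test samples at 50, 100, 200 and 400 ug/ml were each mixed with 1 ml of freshly prepared ABTS radical cation solution, adjusted to absorbance 0.7–0.9 at 734 nm. Mixtures reacted 2 h in the dark, then absorbance was read at 734 nm against a blank. Scavenging % was taken as the absorbance decrease relative to ABTS solution without test sample.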

[12] = Antioxidant activity assessed as ABTS radical scavenging activity at 200 ug/ml
Summary of the method: as §2

[13] = tested on: Radical scavenging activity; test: Antioxidant activity assessed as DPPH radical scavenging activity at 200 ug/ml
Summary of the method: as §1

[14] = Antioxidant activity assessed as ABTS radical scavenging activity
Summary of the method: as §2

[15] = Antioxidant activity assessed as ABTS radical scavenging activity at 400 ug/ml
Summary of the method: as §2

[16] = tested on: Radical scavenging activity; test: Antioxidant activity assessed as DPPH radical scavenging activity at 50 ug/ml
Summary of the method: as §1

Escherichia coli [17] = test: microbe, parasite or virus in culture; details: ATCC 25922, 24 h
[18] = Antioxidant activity assessed as ABTS radical scavenging activity at 100 ug/ml
Summary of the method: as §2

MCF7 = test: Cytotoxicity against human MCF7 cells after 24 hrs by MTT assay; details: MCF7, 24 h
Summary of the method: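 Exponentially growing cells plated at 10⁴ cells/well and allowed to attach, then exposed to test compounds or doxorubicin (dissolved in 0.1% DMSO, diluted in medium; range 1–100) for 24 h; controls received medium with 0.1% DMSO. MTT (1 mg/ml) added for 4 h at 37 °C, formazan dissolved in DMSO, absorbance read at 540 nm; % cytotoxicity calculated from blank-corrected absorbances versus control.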

Structure (SMILES)	MIC (Klebsiella pneumoniae [1]) [µg/mL]	zone of inhibition at 100 µg/mL (Bacillus cereus [2]) [mm]	zone of inhibition at 100 µg/mL (Staphylococcus aureus [3]) [mm]	MIC (Bacillus cereus [4]) [µg/mL]	MIC (Staphylococcus aureus [5]) [µg/mL]	zone of inhibition at 100 µg/mL (Escherichia coli [6]) [mm]	zone of inhibition at 100 µg/mL (Klebsiella pneumoniae [7]) [mm]	IC50 [8] [µg/mL]	Activity ([9]; at 400 µg/mL) [%]	Activity ([10]; at 100 µg/mL) [%]	Activity ([11]; at 50 µg/mL) [%]	Activity ([12]; at 200 µg/mL) [%]	Activity ([13]; at 200 µg/mL) [%]	IC50 [14] [µg/mL]	Activity ([15]; at 400 µg/mL) [%]	Activity ([16]; at 50 µg/mL) [%]	MIC (Escherichia coli [17]) [µg/mL]	Activity ([18]; at 100 µg/mL) [%]	further results
O=C(O)c1cn(C2CC2)c2cc(N3CCNCC3)c(F)cc2c1=O [CIPROFLOXACIN]	0.1 (≈ 0.302 µM)	25	26	0.3 (≈ 0.905 µM)	0.2 (≈ 0.604 µM)	27	26												
N#CC1=C(N)OC(c2c[nH]c3ccccc23)=C(C#N)C1c1ccccc1 (stereo not drawn)	20.2 (≈ 59.7 µM)	16	22	18.5 (≈ 54.7 µM)	15.2 (≈ 44.9 µM)	18	18	308.2 (≈ 911 µM)	51.2	46	14.4	24.5	49.7	993.66 (≈ 2940 µM)	26.7	38	19.6 (≈ 57.9 µM)	19.3	
COc1cccc2c1C(=O)c1c(O)c3c(c(O)c1C2=O)C[C@@](O)(C(=O)CO)C[C@@H]3O[C@H]1C[C@H](N)[C@H](O)[C@H](C)O1 [DOXORUBICIN]																			GI50 (MCF7): 20 nM; TGI (MCF7): 210 nM
N#CC1=C(N)OC(c2c[nH]c3ccccc23)=C(C#N)C1c1cccc([N+](=O)[O-])c1 (stereo not drawn)	25.5 (≈ 66.5 µM)	13	19	35.4 (≈ 92.3 µM)	24 (≈ 62.6 µM)	16	15										27.5 (≈ 71.7 µM)		Activity [8]: inactive; Activity [9]: inactive; Activity [10]: inactive; Activity [11]: inactive; Activity [12]: inactive; Activity [13]: inactive; Activity [14]: inactive; Activity [15]: inactive; Activity [16]: inactive; Activity [18]: inactive
Cc1ccccc1C1C(C#N)=C(N)OC(c2c[nH]c3ccccc23)=C1C#N (stereo not drawn)	27.2 (≈ 77.2 µM)	15	16	27.8 (≈ 78.9 µM)	25 (≈ 70.9 µM)	16	15	1371.65 (≈ 3890 µM)	32.5	27.4	10.4	21.4	28.3	> 1000	25.7	25.8	26 (≈ 73.8 µM)	17.2	
O=C1O[C@H]([C@@H](O)CO)C(O)=C1O [ASCORBIC ACID]								< 50	85.3	79.7	28.8	31.5	82.3	650 (≈ 3690 µM)	33.4	77.2		29.7	
COc1cc(Br)c(C2C(C#N)=C(N)OC(c3c[nH]c4ccccc34)=C2C#N)cc1OC (stereo not drawn)	33.4 (≈ 70 µM)	14	20	24.5 (≈ 51.3 µM)	21 (≈ 44 µM)	16	19	< 50	64.4	53.8	18.5	24.2	57.3	880.3 (≈ 1840 µM)	26.7	51.7	29.5 (≈ 61.8 µM)	20.5	
N#CC1=C(N)OC(c2c[nH]c3ccccc23)=C(C#N)C1c1ccccc1Cl (stereo not drawn)	16.1 (≈ 43.2 µM)	17	24	16.4 (≈ 44 µM)	12.4 (≈ 33.3 µM)	21	20	467.49 (≈ 1250 µM)	45.7	34	8.5	14.5	39.6	> 1000	21.4	27.9	16.5 (≈ 44.3 µM)	10.4	
N#CC1=C(N)OC(c2c[nH]c3ccccc23)=C(C#N)C1c1cc(Br)c2c(c1)OCO2 (stereo not drawn)	24.8 (≈ 53.8 µM)	13	19	28.7 (≈ 62.2 µM)	23.5 (≈ 50.9 µM)	17	16	1779.24 (≈ 3860 µM)	22.8	23.8	5.7	10	25.8	> 1000	12.5	20.3	27.3 (≈ 59.2 µM)	6.4	
N#CC1=C(N)OC(c2c[nH]c3ccccc23)=C(C#N)C1c1cccc(Br)c1 (stereo not drawn)	26.3 (≈ 63 µM)	14	16	24 (≈ 57.5 µM)	27.5 (≈ 65.9 µM)	14	14										30.2 (≈ 72.4 µM)		Activity [8]: inactive; Activity [9]: inactive; Activity [10]: inactive; Activity [11]: inactive; Activity [12]: inactive; Activity [13]: inactive; Activity [14]: inactive; Activity [15]: inactive; Activity [16]: inactive; Activity [18]: inactive
CN(C)c1ccc(C2C(C#N)=C(N)OC(c3c[nH]c4ccccc34)=C2C#N)cc1 (stereo not drawn)	25.2 (≈ 66.1 µM)	15	18	25.6 (≈ 67.1 µM)	23.8 (≈ 62.4 µM)	17	16	< 50	75.7	73.1	14.4	20.5	74.6	900 (≈ 2360 µM)	26.7	72.1	26.7 (≈ 70 µM)	18.5	
